Shown are actives, neighbours in structure and some others; about 1.1% of the full set was active somewhere.
Thrombin inh: thrombin (human) inhibition; P00734; alpha-thrombin, Boc-VPR-AMC fluorogenic substrate cleavage; inhibition, % at 5 µM; 0.26% of 220,000 active;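 active = inhibition at or above 40%; inactive = inhibition below 40%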
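System – human alpha-thrombin · Medium – pH 7.5 Tris (50 mM) with NaCl 150 mM, Tween 20 0.05% · Compound – single-point dosing at 5 µM, 0.2% DMSO · Incubation – enzyme reaction carried out at room temperature · Technique – fluorescence of released AMC, ex 355 nm, em 460 nm · Read-out basis – % inhibition of thrombin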
hK5 inh: blocks human kallikrein 5 protease activity | Q9Y337 | 0.59% of 210,000 active | inhibition, % at 5 µM | AID 873 | recombinant hK5, fluorogenic AMC substrate cleavage;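 active = inhibition of 40% or more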
Furin inhibitor: inhibitors of human furin. P09958. inhibition, % at 20 µM or 30 µM. 0.061% of 220,000 active. AID 463115. purified furin, fluorogenic substrate cleavage; in the data active = inhibition above about 25%
Target sequence (P09958 108-714 limits assumed): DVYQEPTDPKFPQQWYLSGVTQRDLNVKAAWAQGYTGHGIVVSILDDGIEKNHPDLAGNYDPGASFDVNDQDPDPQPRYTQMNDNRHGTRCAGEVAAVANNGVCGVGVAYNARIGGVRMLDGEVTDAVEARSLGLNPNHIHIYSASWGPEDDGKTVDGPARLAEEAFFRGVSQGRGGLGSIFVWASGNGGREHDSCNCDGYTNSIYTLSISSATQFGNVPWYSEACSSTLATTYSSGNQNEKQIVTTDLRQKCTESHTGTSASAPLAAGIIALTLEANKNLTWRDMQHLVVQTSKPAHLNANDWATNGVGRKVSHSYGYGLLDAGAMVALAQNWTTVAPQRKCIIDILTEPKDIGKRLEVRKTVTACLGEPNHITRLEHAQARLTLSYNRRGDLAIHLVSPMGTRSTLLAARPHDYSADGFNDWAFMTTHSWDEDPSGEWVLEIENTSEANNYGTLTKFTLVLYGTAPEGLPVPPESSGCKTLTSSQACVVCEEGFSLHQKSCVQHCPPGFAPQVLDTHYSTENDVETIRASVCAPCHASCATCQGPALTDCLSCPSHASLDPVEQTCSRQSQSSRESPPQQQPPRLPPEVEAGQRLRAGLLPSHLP
Calb biofilm kill: mixtures killing C. albicans biofilm | C. albicans biofilm persisters + clotrimazole, fluorescence viability; primary screen in compound mixtures of four per well | inhibition, % at 7.6 µM | 0.02% of 120,000 active | AID 1242;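 active = inhibition above 30.3% in the primary screen of four-compound pools, then above 30% when the compound was retested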;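 note: compounds exposed to preformed 24 h biofilms for 48 h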
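Assay system: C. albicans biofilms / Medium: RPMI/MOPS medium, pH 7.0 / Schedule: biofilm formation 24 h, compound exposure 48 h, 37 °C / Measured by: Alamar Blue fluorescence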
FXIa inh 1536: inhibitors of human coagulation factor XIa; 0.14% of 220,000 active; purified FXIa, Boc-Glu-Ala-Arg-AMC fluorogenic substrate; inhibition, % at 5 µM; P03951;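 active = inhibition of at least 40%; inactive = inhibition below 40%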;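 note: fluorescence of freed AMC excited at 355 nm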
FXIIa inh: inhibitors of human coagulation factor XIIa; P00748; inhibition, % at 5 µM; purified FXIIa, Boc-QGR-AMC fluorogenic substrate, 2 h; 0.3% of 220,000 active; AID 800; in the data active = inhibition above about 40%
A number is an active result; 0 = inactive; - = not tested or not shown.

SMILES	Thrombin inh	hK5 inh	Furin inhibitor	Calb biofilm kill	FXIa inh 1536	FXIIa inh
Cc1ccc(C(=O)NC(C)C(c2cccs2)N2CCCC2)s1 (centres undefined)	45	0	0	0	0	-
c1ccc(CSc2ccc(-c3ccccn3)nn2)nc1	0	0	0	0	0	0
CCOC(=O)N1CCN(c2c(NCCc3ccccc3)c(=O)c2=O)CC1	0	0	0	-	0	0
Cc1ccc(C)c(N2CCN(C(=O)C34CC5CC(C3)CC(n3nnc(C)n3)(C5)C4)CC2)c1	0	0	0	0	0	0
Nc1ccc(C(=O)OCC(=O)Nc2cc([N+](=O)[O-])ccc2F)cc1	0	0	0	0	0	0
COc1ccccc1-c1cc(C(=O)NCc2ccco2)no1	0	48	0	-	0	0
C=CCSc1nc(C)c(CCCC)c(=O)[nH]1	0	-	0	0	0	0
CC(C)(C)SCCNS(=O)(=O)c1ccc2ccccc2c1	0	0	0	-	0	0
COC(=O)CN1C(=O)S/C(=C/c2ccc(N3CCCCC3)o2)C1=O	0	0	0	-	0	0
O=C(c1ccco1)N1CCN(C2CC(=O)N(c3ccc4c(c3)OCO4)C2=O)CC1 (centres undefined)	0	0	31	-	0	0
COc1ccccc1C(=O)NC(C)C(c1cccs1)N1CCOCC1 (centres undefined)	0	0	31	-	0	0
COc1cccc(C(=O)NNC2=CC(=O)CC(C)(C)C2)c1	0	0	0	-	0	0
Brc1cccc(/C=N/Nc2nn[nH]n2)c1	0	0	0	0	102	43
O=C(COC(=O)CCN1C(=O)c2cccc([N+](=O)[O-])c2C1=O)NCc1ccccc1	0	42	0	0	0	0
CNc1ncc(C(=O)c2ccc(Br)cc2)s1	0	0	0	0	0	0
CCOC(=O)C1CCCN(C2CC(=O)N(c3ccc(NC(C)=O)cc3)C2=O)C1 (centres undefined)	0	0	0	0	0	0
Cc1cc(C)cc(-n2c(C)cc(/C=N/NC(=O)CN(c3c(C)cccc3C)S(C)(=O)=O)c2C)c1	0	0	0	-	0	0
Cc1ccc(C(=O)NC2CCCc3ccccc32)o1 (centres undefined)	0	0	25	-	0	0
CN(C)c1ccc(/C=N/NC(=O)CCCCCNC(=O)c2ccccc2)cc1	0	80	0	0	0	0
Cc1ccc(Oc2ccccc2/C=C2\SC(=O)N(C)C2=O)cc1	0	51	0	-	0	0
COc1ccc(NC(=S)Nc2ccc3cn[nH]c3c2)cc1	49	0	0	0	0	0
COC(Cn1c(C)c(C(C)=O)c(C(C)=O)c1C)OC	0	0	0	-	0	48
COc1ccc(C(=O)NCCN2CCOCC2)cc1OC	0	0	30	0	0	0
Cc1ccc(/S(C)=N/S(=O)(=O)c2ccc(C)cc2)cc1 (centres undefined)	0	0	0	-	0	0
CC1=CCC2C(=O)N(C(C)c3ccccc3)C(=O)C2C1 (centres undefined)	0	0	0	-	64	0
SMILES	Thrombin inh	hK5 inh	Furin inhibitor	Calb biofilm kill	FXIa inh 1536	FXIIa inh
COc1cc(OC)cc(N2C(=O)CSCC2=O)c1	0	0	0	0	0	0
CSc1ccc(NC(=O)Nc2cccn(Cc3ccccc3)c2=O)cc1	0	66	0	0	0	0
CC1=CCC2C(=O)N(Cc3ccccc3)C(=O)C2C1 (centres undefined)	0	0	0	-	0	0
CC(=O)NC(c1ccc(F)cc1)c1cccnc1 (centres undefined)	0	49	0	0	0	0
CN(c1ncc(C(F)(F)F)cc1Cl)N1C(=O)c2cccc([N+](=O)[O-])c2C1=O	0	47	0	0	0	0
Cc1nc2ccccc2c(=O)n1NC(=O)c1cc(Br)ccc1Cl	51	43	0	0	47	0
c1ccc2nc3c(cc2c1)CCCCC3	0	0	0	0	0	0
CCOC(=O)C1CCCN(C2CC(=O)N(c3ccc(C)cc3)C2=O)C1 (centres undefined)	0	40	0	-	0	0
CC(=O)c1c(C(C)=O)c(C)n(Cc2ccccc2)c1C	0	0	0	-	0	0
C=CCn1c(C)cc(C2=NNC(=Nc3ccc(C)cc3)SC2)c1C	0	0	0	0	0	0
CCCC(CCC)C(=O)Nc1ccc2c(c1)N(C(=O)CCN1CCN(C)CC1)c1ccccc1CC2	0	0	0	0	0	0
CCOc1cc(C2NC(=O)NC(O)(C(F)(F)F)C2C(=O)c2ccc(Cl)cc2)ccc1O (centres undefined)	54	0	0	-	0	0
COc1ccccc1-c1cc(C(=O)NCc2cccs2)no1	0	0	0	-	0	0
C=CCN1C(=O)C(C(C)CC)NC1=S (centres undefined)	41	88	0	-	0	0
CCC/S(C)=N/S(=O)(=O)c1ccc(C)cc1 (centres undefined)	0	48	0	0	0	0
COc1ccc(S(=O)(=O)N2CCOCC2)cc1NC(=O)CSc1nnc(C2CC2)n1N	0	0	0	0	0	0
COc1cc(/C=C/[N+](=O)[O-])ccc1OCc1cccc(C(=O)O)c1	0	43	0	0	0	0
COc1ccc(C(=O)NC(=S)N2CCCCC2)cc1	0	44	0	-	0	0
Cc1cc(C(=O)N/N=C/c2c(C)nn(-c3ccccc3)c2C)n[nH]1	0	89	0	0	0	0
CC1=CC(c2ccc(Cl)cc2)n2nc(N3C(=O)CCC3=O)nc2N1 (centres undefined)	0	0	0	0	0	0
Cc1nn(-c2ccccc2)c(N)c1C(O)(CC(=O)C(F)(F)F)C(F)(F)F (centres undefined)	0	0	0	0	0	0
COC(=O)c1ccc2nc(NC(=O)CN3C(=O)CCC3=O)sc2c1	0	50	0	-	0	0
NC(=O)c1ccc(Oc2ccc(C(N)=O)cc2)cc1	0	0	0	0	0	0
Cc1ccc(-n2c(C)cc(/C=N/NC(=O)CN(c3ccc(C)cc3C)S(C)(=O)=O)c2C)cc1	0	42	0	-	0	0
O=C(CN(CCc1ccccc1)S(=O)(=O)c1ccc(Cl)cc1)N/N=C/c1ccccc1C(=O)O	0	0	0	0	0	0
SMILES	Thrombin inh	hK5 inh	Furin inhibitor	Calb biofilm kill	FXIa inh 1536	FXIIa inh
COc1ccc(C2C(C(=O)Nc3ccc(OC)c(OC)c3)c3ccccc3C(=O)N2C)cc1 (centres undefined)	0	0	0	0	0	0
COc1ccc(CC(=O)NC2CCCc3ccccc32)cc1 (centres undefined)	0	0	0	0	0	0
COc1cc(C2Oc3ccccc3C=C2[N+](=O)[O-])cc(OC)c1OC (centres undefined)	0	0	0	0	0	0
Cc1cc(C(=O)OCC(=O)c2cccc([N+](=O)[O-])c2)c2cccc(C)c2n1	61	0	0	-	0	0
CC(C)CC(=O)Nc1ccccc1N1CCCC1	0	72	0	0	0	0
O=C(N/C=C/n1cnc2cc(C(F)(F)F)ccc21)c1ccccc1F	0	0	0	0	0	0
